Measurements reported in ChEMBL document CHEMBL4765399, “Design, synthesis, and biological evaluation of 5-((8-methoxy-2-methylquinolin-4-yl)amino)-1H-indole-2-carbohydrazide derivatives as novel Nur77 modulators” (Eur J Med Chem, 2020).

What was measured:
L02 = experiment: Cytotoxicity against human L02 cells assessed as reduction in cell viability incubated for 48 hrs by MTT assay; format: cell-based; settings: L02, 48 h
Summary of the method: (§1)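 MTT assay after 48 h exposure at six concentrations, range chosen by cytotoxicity. Inhibition = (ODcontrol − ODtest)/ODcontrol × 100%; IC50 is the concentration halving OD versus untreated cells. Means ± SD of three independent determinations. HepG2 and SMMC-7721 grown in DMEM, QGY-7703 and LO2 in RPMI 1640, with 10% FBS at 37 °C.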

QGY-7703 = experiment: Antiproliferative activity against human QGY-7703 cells assessed as reduction in cell viability incubated for 48 hrs by MTT assay; format: functional, cell-based; settings: QGY-7703, 48 h; summary of the method: as §1
HepG2 = experiment: Antiproliferative activity against human HepG2 cells assessed as reduction in cell viability incubated for 48 hrs by MTT assay; format: functional, cell-based; settings: HepG2, 48 h; summary of the method: as §1
SMMC-7721 = experiment: Antiproliferative activity against human SMMC-7721 cells assessed as reduction in cell viability incubated for 48 hrs by MTT assay; format: functional, cell-based; settings: SMMC-7721, 48 h; summary of the method: as §1
[1] = molecular target: Nuclear receptor subfamily 4immunitygroup A member 1 (Homo sapiens, UniProt P22736); experiment: Binding affinity to Nur77 ligand binding domain (unknown origin) at 10 uM by surface plasmon resonance analysis; settings: filed as modulator
Chain of Nuclear receptor subfamily 4immunitygroup A member 1 (P22736 whole entry, the tested form may be a part): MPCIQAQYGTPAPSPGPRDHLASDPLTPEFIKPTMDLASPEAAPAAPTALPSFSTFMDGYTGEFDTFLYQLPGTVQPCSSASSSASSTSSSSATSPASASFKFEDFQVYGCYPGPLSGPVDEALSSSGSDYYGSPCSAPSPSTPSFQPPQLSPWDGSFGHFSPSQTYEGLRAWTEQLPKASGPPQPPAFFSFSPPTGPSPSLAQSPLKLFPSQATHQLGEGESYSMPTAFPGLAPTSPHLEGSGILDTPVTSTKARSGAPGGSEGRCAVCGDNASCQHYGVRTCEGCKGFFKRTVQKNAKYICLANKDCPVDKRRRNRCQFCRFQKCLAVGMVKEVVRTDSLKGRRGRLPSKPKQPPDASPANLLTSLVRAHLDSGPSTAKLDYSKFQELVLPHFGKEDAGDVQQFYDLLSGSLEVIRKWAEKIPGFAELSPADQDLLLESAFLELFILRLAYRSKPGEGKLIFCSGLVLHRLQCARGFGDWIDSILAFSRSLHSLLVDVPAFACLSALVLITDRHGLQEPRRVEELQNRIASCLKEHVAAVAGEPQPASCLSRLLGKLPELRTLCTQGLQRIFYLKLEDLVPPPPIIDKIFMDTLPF
Summary of the method: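 Single-concentration SPR screen at 10.0 µM against Nur77-LBD; binding given as RU response.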

SMILES	IC50 (HepG2) [µM]	IC50 (SMMC-7721) [µM]	Activity [1] [RU]	IC50 (L02) [µM]	IC50 (QGY-7703) [µM]
COc1ccc(/C=N/NC(=O)c2cc3cc(Nc4cc(C)nc5c(OC)cccc45)ccc3[nH]2)c(OC)c1OC	6.32	8.43	–	13.7	3.78
COc1cccc2c(Nc3ccc4[nH]c(C(=O)N/N=C/c5cc6ccccc6nc5Cl)cc4c3)cc(C)nc12	> 20	18.8	–	> 20	9.31
COc1cccc2c(Nc3ccc4[nH]c(C(=O)N/N=C/c5cccc(C)c5)cc4c3)cc(C)nc12	2.92	3.14	–	3.16	1.74
COc1cccc(OC)c1/C=N/NC(=O)c1cc2cc(Nc3cc(C)nc4c(OC)cccc34)ccc2[nH]1	7.52	11.7	–	7.31	> 20
COc1cc(/C=N/NC(=O)c2cc3cc(Nc4cc(C)nc5c(OC)cccc45)ccc3[nH]2)cc(OC)c1	> 20	> 20	–	> 20	> 20
COc1cccc2c(Nc3ccc4[nH]c(C(=O)N/N=C/c5cccs5)cc4c3)cc(C)nc12	5.44	6.49	–	6.33	1.53
COc1cccc2c(Nc3ccc4[nH]c(C(=O)N/N=C/c5ccccc5F)cc4c3)cc(C)nc12	1.22	1.38	–	2.48	5.42
COc1cc(/C=N/NC(=O)c2cc3cc(Nc4cc(C)nc5c(OC)cccc45)ccc3[nH]2)cc(OC)c1OC	> 20	> 20	–	> 20	> 20
COc1cccc2c(Nc3ccc4[nH]c(C(=O)N/N=C/c5cccnc5)cc4c3)cc(C)nc12	> 20	> 20	–	> 20	> 20
COc1cccc2c(Nc3ccc4[nH]c(C(=O)N/N=C/c5ccc([N+](=O)[O-])cc5O)cc4c3)cc(C)nc12	> 20	> 20	–	> 20	> 20
COc1cccc2c(Nc3ccc4[nH]c(C(=O)N/N=C/c5ccc(C(F)(F)F)cc5C(F)(F)F)cc4c3)cc(C)nc12	> 20	> 20	–	> 20	> 20
COc1cccc(/C=N/NC(=O)c2cc3cc(Nc4cc(C)nc5c(OC)cccc45)ccc3[nH]2)c1OC	1.09	4.89	–	2.79	1.96
COc1ccc(/C=N/NC(=O)c2cc3cc(Nc4cc(C)nc5c(OC)cccc45)ccc3[nH]2)cc1OC	> 20	> 20	–	> 20	> 20
COc1ccc(/C=N/NC(=O)c2cc3cc(Nc4cc(C)nc5c(OC)cccc45)ccc3[nH]2)cc1Br	> 20	> 20	–	1.2	1.89
COc1cccc2c(Nc3ccc4[nH]c(C(=O)N/N=C/c5ccnc6ccccc56)cc4c3)cc(C)nc12	> 20	> 20	–	> 20	15.5
CC1=C(O)C(=O)C=C2C1=CC=C1[C@@]2(C)CC[C@@]2(C)[C@@H]3C[C@](C)(C(=O)O)CC[C@]3(C)CC[C@]12C [CELASTROL]	1.3	1.07	–	1.94	2.43

Continued, in another order:

IC50 (HepG2) [µM]	IC50 (SMMC-7721) [µM]	Activity [1] [RU]	SMILES	IC50 (L02) [µM]	IC50 (QGY-7703) [µM]
2.17	> 20	–	COc1cccc2c(Nc3ccc4[nH]c(C(=O)N/N=C/c5ccc(F)c(C(F)(F)F)c5)cc4c3)cc(C)nc12	> 20	2.43
14.7	4.37	–	COc1cccc2c(Nc3ccc4[nH]c(C(=O)N/N=C/c5ccccn5)cc4c3)cc(C)nc12	10.3	> 20
6.62	> 20	–	COc1ccc2[nH]c(C)c(/C=N/NC(=O)c3cc4cc(Nc5cc(C)nc6c(OC)cccc56)ccc4[nH]3)c2c1	> 20	14.1
> 20	1.75	–	COc1cccc(/C=N/NC(=O)c2cc3cc(Nc4cc(C)nc5c(OC)cccc45)ccc3[nH]2)c1	9.85	> 20
2.1	4.58	–	COc1ccccc1/C=N/NC(=O)c1cc2cc(Nc3cc(C)nc4c(OC)cccc34)ccc2[nH]1	5.17	3.4
> 20	> 20	–	COc1cccc2c(Nc3ccc4[nH]c(C(=O)N/N=C/c5ccncc5)cc4c3)cc(C)nc12	> 20	> 20
1.98	0.73	91	COc1ccc(/C=N/NC(=O)c2cc3cc(Nc4cc(C)nc5c(OC)cccc45)ccc3[nH]2)cc1C(F)(F)F	5.23	0.4
10.4	> 20	–	COc1cccc2c(Nc3ccc4[nH]c(C(=O)N/N=C/c5ccc(C#N)cc5)cc4c3)cc(C)nc12	2.8	2.36
> 20	> 20	–	COc1cccc2c(Nc3ccc4[nH]c(C(=O)N/N=C/c5ccc(O)cc5)cc4c3)cc(C)nc12	9.31	14.1
> 20	> 20	–	COc1cccc2c(Nc3ccc4[nH]c(C(=O)N/N=C/c5cc(O)ccc5O)cc4c3)cc(C)nc12	> 20	> 20
7.45	> 20	–	COc1cccc2c(Nc3ccc4[nH]c(C(=O)N/N=C/c5cc(C(C)(C)C)c(O)c(C(C)(C)C)c5)cc4c3)cc(C)nc12	3.54	4.02
7.47	16.2	–	COc1ccc(/C=N/NC(=O)c2cc3cc(Nc4cc(C)nc5c(OC)cccc45)ccc3[nH]2)c(OC)c1	5.72	5
8.15	> 20	–	COc1cccc2c(Nc3ccc4[nH]c(C(=O)N/N=C/c5ccc(O)cc5O)cc4c3)cc(C)nc12	15.9	> 20
4.19	> 20	–	COc1cccc2c(Nc3ccc4[nH]c(C(=O)N/N=C/c5cccc(C(F)(F)F)c5)cc4c3)cc(C)nc12	13.5	5.39
0.69	1.21	88.2	COc1ccc(/C=N/NC(=O)c2cc3cc(Nc4cc(C)nc5c(OC)cccc45)ccc3[nH]2)cc1	0.76	> 20
2.93	5.25	–	O=C(O)c1ccc2cc(-c3ccc(O)c(C45CC6CC(CC(C6)C4)C5)c3)ccc2c1 [O-DEMETHYLATED ADAPALENE]	10.1	2.38
> 20	> 20	–	COc1cccc2c(Nc3ccc4[nH]c(C(=O)N/N=C/c5cc(C(F)(F)F)ccc5Br)cc4c3)cc(C)nc12	> 20	12.7
> 20	> 20	–	COc1cccc2c(Nc3ccc4[nH]c(C(=O)N/N=C/c5ccc[nH]5)cc4c3)cc(C)nc12	> 20	> 20
16.6	11	–	COc1ccc(/C=N/NC(=O)c2cc3cc(Nc4cc(C)nc5c(OC)cccc45)ccc3[nH]2)c2ccccc12	9.16	4.61
1.24	0.98	–	COc1cccc2c(Nc3ccc4[nH]c(C(=O)N/N=C/c5ccccc5Cl)cc4c3)cc(C)nc12	3.68	1.06
